pIC50: −log10 of the molar value.
Tests used:
Assay type in all cases: functional, cell-based
[1] = system: MGC-803; experiment: Cytotoxicity against human MGC803 cells after 72 hrs by MTT assay; settings: for pIC50: MGC-803, 72 h
How it was run: (§1)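 Cancer lines grown in RPMI 1640 with 10% heat-inactivated FBS, 37 °C, 5% CO2. Cells trypsinized at 80-90% confluence, seeded at 2×10^3/well overnight, then given compounds (DMSO stocks diluted in medium) at various concentrations for 72 h at 37 °C. Controls: 0.1% DMSO negative, adriamycin positive. MTT (5 mg/ml) added for 4 h, formazan dissolved in SDS 12 h, A595 read. IC50 from dose-response curves.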

[2] = (§2) Cytotoxicity against human PC3 cells after 72 hrs by MTT assay; settings: PC-3, 72 h
How it was run: as §1, with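 “Cells” for “Cancer lines grown in RPMI 1640 with 10% heat-inactivated FBS, 37 °C, 5% CO2. Cells”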

[3] = system: PC-3; experiment: as §2
How it was run: as §1, with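 “Cells” for “Cancer lines grown in RPMI 1640 with 10% heat-inactivated FBS, 37 °C, 5% CO2. Cells”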

[4] = system: Bcap37; experiment: Cytotoxicity against human Bcap37 cells after 72 hrs by MTT assay; settings: for pIC50: Bcap37, 72 h; how it was run: as §1
[5] = system: A-375; experiment: Cytotoxicity against human A375 cells after 72 hrs by MTT assay; settings: for pIC50: A-375, 72 h; how it was run: as §1
[6] = system: MCF7; experiment: Cytotoxicity against human MCF7 cells after 72 hrs by MTT assay; settings: for pIC50: MCF7, 72 h; how it was run: as §1

| Structure (SMILES) | Activity [1] | pIC50 [1] | pIC50 [2] | Activity [3] | Activity [4] | pIC50 [4] | Activity [5] | pIC50 [5] | Activity [6] | pIC50 [6] |
| --- | --- | --- | --- | --- | --- | --- | --- | --- | --- | --- |
| C=C(C)[C@@H]1CC[C@]2(C(=O)OCCCN3CCCC3)CC[C@]3(C)[C@H](CC[C@@H]4[C@@]5(C)CCC(=O)C(C)(C)[C@@H]5CC[C@]43C)[C@@H]12 | Dose-dependent effect | 5.13 | 5.12 | Dose-dependent effect | Dose-dependent effect | 5.04 | Dose-dependent effect | 5.08 | Dose-dependent effect | 5.08 |
| C=C(C)[C@@H]1CC[C@]2(C(=O)OCCN3CCN(C(=O)/C=C/c4ccccc4)CC3)CC[C@]3(C)[C@H](CC[C@@H]4[C@@]5(C)CCC(=O)C(C)(C)[C@@H]5CC[C@]43C)[C@@H]12 | Dose-dependent effect | 4.87 | 4.96 | Dose-dependent effect | Dose-dependent effect | 5.03 | Dose-dependent effect | 5.03 | Dose-dependent effect | 5.14 |
| C=C(C)[C@@H]1CC[C@]2(C(=O)OCCCBr)CC[C@]3(C)[C@H](CC[C@@H]4[C@@]5(C)CCC(=O)C(C)(C)[C@@H]5CC[C@]43C)[C@@H]12 | Dose-dependent effect | < 4.70 | < 4.70 | Dose-dependent effect | Dose-dependent effect | < 4.70 | Dose-dependent effect | < 4.70 | Dose-dependent effect | < 4.70 |
| C=C(C)[C@@H]1CC[C@]2(C(=O)OCCN3CCOCC3)CC[C@]3(C)[C@H](CC[C@@H]4[C@@]5(C)CCC(=O)C(C)(C)[C@@H]5CC[C@]43C)[C@@H]12 | Dose-dependent effect | 5.03 | 4.95 | Dose-dependent effect | Dose-dependent effect | 5.06 | Dose-dependent effect | 4.98 | Dose-dependent effect | 5.00 |
| C=C(C)[C@@H]1CC[C@]2(C(=O)O)CC[C@]3(C)[C@H](CC[C@@H]4[C@@]5(C)CCC(=O)C(C)(C)[C@@H]5CC[C@]43C)[C@@H]12 [BETUNOLIC ACID] | – | 4.75 | 4.86 | Dose-dependent effect | Dose-dependent effect | 4.59 | Dose-dependent effect | 4.54 | Dose-dependent effect | 4.74 |
| C=C(C)[C@@H]1CC[C@]2(C(=O)OCCN3CCN(C(=O)CCCCCCCC)CC3)CC[C@]3(C)[C@H](CC[C@@H]4[C@@]5(C)CCC(=O)C(C)(C)[C@@H]5CC[C@]43C)[C@@H]12 | Dose-dependent effect | < 4.70 | < 4.70 | Dose-dependent effect | Dose-dependent effect | < 4.70 | Dose-dependent effect | < 4.70 | Dose-dependent effect | 4.75 |
| C=C(C)[C@@H]1CC[C@]2(C(=O)OCCN3CCN(C(=O)c4c(Cl)cccc4Cl)CC3)CC[C@]3(C)[C@H](CC[C@@H]4[C@@]5(C)CCC(=O)C(C)(C)[C@@H]5CC[C@]43C)[C@@H]12 | Dose-dependent effect | 4.78 | 4.85 | Dose-dependent effect | Dose-dependent effect | < 4.70 | Dose-dependent effect | 4.76 | Dose-dependent effect | 4.97 |
| C=C(C)[C@@H]1CC[C@]2(C(=O)OCCN3CCN(C(=O)c4cccc(F)c4)CC3)CC[C@]3(C)[C@H](CC[C@@H]4[C@@]5(C)CCC(=O)C(C)(C)[C@@H]5CC[C@]43C)[C@@H]12 | Dose-dependent effect | 5.31 | 5.17 | Dose-dependent effect | Dose-dependent effect | 5.19 | Dose-dependent effect | 5.12 | Dose-dependent effect | 5.27 |
| C=C(C)[C@@H]1CC[C@]2(C(=O)OCCCCBr)CC[C@]3(C)[C@H](CC[C@@H]4[C@@]5(C)CCC(=O)C(C)(C)[C@@H]5CC[C@]43C)[C@@H]12 | Dose-dependent effect | < 4.70 | < 4.70 | Dose-dependent effect | Dose-dependent effect | < 4.70 | Dose-dependent effect | < 4.70 | Dose-dependent effect | < 4.70 |
| C=C(C)[C@@H]1CC[C@]2(C(=O)OCCCCN3CCOCC3)CC[C@]3(C)[C@H](CC[C@@H]4[C@@]5(C)CCC(=O)C(C)(C)[C@@H]5CC[C@]43C)[C@@H]12 | Dose-dependent effect | 5.25 | 5.14 | Dose-dependent effect | Dose-dependent effect | 5.28 | Dose-dependent effect | 5.17 | Dose-dependent effect | 5.07 |
| C=C(C)[C@@H]1CC[C@]2(C(=O)OCCN3CCN(C(=O)C(CC)CCCC)CC3)CC[C@]3(C)[C@H](CC[C@@H]4[C@@]5(C)CCC(=O)C(C)(C)[C@@H]5CC[C@]43C)[C@@H]12 (stereo partly specified) | Dose-dependent effect | 4.87 | < 4.70 | Dose-dependent effect | Dose-dependent effect | 4.73 | Dose-dependent effect | < 4.70 | Dose-dependent effect | 4.81 |
| C=C(C)[C@@H]1CC[C@]2(C(=O)OCCBr)CC[C@]3(C)[C@H](CC[C@@H]4[C@@]5(C)CCC(=O)C(C)(C)[C@@H]5CC[C@]43C)[C@@H]12 | Dose-dependent effect | < 4.70 | < 4.70 | Dose-dependent effect | Dose-dependent effect | < 4.70 | Dose-dependent effect | < 4.70 | Dose-dependent effect | < 4.70 |
| C=C(C)[C@@H]1CC[C@]2(C(=O)OCCCN(CC)CC)CC[C@]3(C)[C@H](CC[C@@H]4[C@@]5(C)CCC(=O)C(C)(C)[C@@H]5CC[C@]43C)[C@@H]12 | Dose-dependent effect | 5.17 | 5.15 | Dose-dependent effect | Dose-dependent effect | 5.21 | Dose-dependent effect | 5.03 | Dose-dependent effect | 5.14 |
| C=C(C)[C@@H]1CC[C@]2(C(=O)OCCN(CC)CC)CC[C@]3(C)[C@H](CC[C@@H]4[C@@]5(C)CCC(=O)C(C)(C)[C@@H]5CC[C@]43C)[C@@H]12 | Dose-dependent effect | 4.93 | 5.00 | Dose-dependent effect | Dose-dependent effect | 4.81 | Dose-dependent effect | 4.84 | Dose-dependent effect | 4.89 |
| C=C(C)[C@@H]1CC[C@]2(C(=O)OCCCN3CCOCC3)CC[C@]3(C)[C@H](CC[C@@H]4[C@@]5(C)CCC(=O)C(C)(C)[C@@H]5CC[C@]43C)[C@@H]12 | Dose-dependent effect | 5.25 | 5.18 | Dose-dependent effect | Dose-dependent effect | 5.14 | Dose-dependent effect | 5.07 | Dose-dependent effect | 5.03 |
| C=C(C)[C@@H]1CC[C@]2(C(=O)OCCN3CCCC3)CC[C@]3(C)[C@H](CC[C@@H]4[C@@]5(C)CCC(=O)C(C)(C)[C@@H]5CC[C@]43C)[C@@H]12 | Dose-dependent effect | 4.97 | 4.91 | Dose-dependent effect | Dose-dependent effect | 4.99 | Dose-dependent effect | 5.01 | Dose-dependent effect | 5.03 |
| COc1cccc2c1C(=O)c1c(O)c3c(c(O)c1C2=O)C[C@@](O)(C(=O)CO)C[C@@H]3O[C@H]1C[C@H](N)[C@H](O)[C@H](C)O1 [DOXORUBICIN] | Dose-dependent effect | – | – | Dose-dependent effect | Dose-dependent effect | 5.92 | Dose-dependent effect | 6.00 | – | 5.87 |
